Consider nine molecules from ChEMBL document CHEMBL4219228, “Substituent effect of N-benzylated gramine derivatives that prevent the PP2A inhibition and dissipate the neuronal Ca2+ overload, as a multitarget strategy for the treatment of Alzheimer's disease” (Bioorg Med Chem, 2018).

Series [1] has as its system SH-SY5Y. The experiment in a line: Cytotoxicity against human SH-SY5Y cells assessed as cell viability at 3 uM incubated for 48 hrs by MTT assay.
The test system of series [2] is Voltage-gated calcium channel. Description: Inhibition of KCl-induced cytosolic voltage gated calcium channel opening in human SH-SY5Y cells at 10 uM by Fluo-4 AM dye based fluorescence assay relative to control. Format: cell-based. A digest of the protocol: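 SH-SY5Y cells were loaded with Fluo-4/AM (10 µM) in Krebs-HEPES and preincubated with compound at 10 µM. They were then depolarized with 70 mM K+, and fluorescence (ex 485/em 520 nm) was monitored in real time. ΔF = (Fx−F0)/(Fmax−Fmin), using Triton X-100 for Fmax and MnCl2 for Fmin. Values are % blockade (100−ΔF) against vehicle (DMSO 0.1%), with ≥4 independent experiments in triplicate.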

Series [3] has as its target Glutamate NMDA receptor (Rattus norvegicus) (UniProt P35439+Q00959+Q00960+Q00961+Q62645+Q8VHN2+Q9R1M7). The experiment in a line: Inhibition of NMDA receptor in rat cortical embryonic neurons assessed as reduction in NMDA-induced cytosolic calcium level at 10 uM by Fluo-4 AM dye based fluorescence assay relative to control. In short, it runs like this: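 Cortical neurons came from E18 rat embryos (two pregnant rats). They were loaded with Fluo-4/AM (3 µM) in Krebs-HEPES, incubated with compound at 10 µM, then stimulated with NMDA 10 µM, and fluorescence was read at ex 485/em 520 nm. Normalized ΔF is reported as % blockade against vehicle (DMSO 0.1%), with ≥4 independent experiments in triplicate.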

In series [4] the test system is SH-SY5Y. The experiment in a line: Neuroprotective activity against okadaic acid-induced cell death in human SH-SY5Y cells assessed as cell viability at 0.1 uM preincubated for 24 hrs followed by cotreatment with PPA2 inhibitor okadaic acid measured after 20 hrs by MTT assay (reference value: 50.1 +/- 0.2%). Format: functional. Particulars: read-out: Activity.
Series [5] addresses Voltage-gated calcium channel. The experiment in a line: Inhibition of KCl-induced cytosolic voltage gated calcium channel opening in human SH-SY5Y cells by Fluo-4 AM dye based fluorescence assay. The format is cell-based. In short, it runs like this:
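Fluo-4/AM-loaded (10 µM) SH-SY5Y cells in Krebs-HEPES received compound at several concentrations before 70 mM K+ depolarization, with readings at ex 485/em 520 nm. ΔF was normalized to vehicle (DMSO 0.1%) cultures. IC50 is the concentration halving ΔF, from a variable-slope non-linear regression of log concentration vs normalized response. Three experiments in triplicate.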

For series [6], the system named is SH-SY5Y. The experiment in a line: Cytotoxicity against human SH-SY5Y cells assessed as cell viability at 10 uM incubated for 48 hrs by MTT assay.
Series [7] addresses T1, Serine/threonine-protein phosphatase 2A 55 kDa regulatory subunit B alpha isoform (Homo sapiens) (UniProt P63151).
T1 sequence (whole entry): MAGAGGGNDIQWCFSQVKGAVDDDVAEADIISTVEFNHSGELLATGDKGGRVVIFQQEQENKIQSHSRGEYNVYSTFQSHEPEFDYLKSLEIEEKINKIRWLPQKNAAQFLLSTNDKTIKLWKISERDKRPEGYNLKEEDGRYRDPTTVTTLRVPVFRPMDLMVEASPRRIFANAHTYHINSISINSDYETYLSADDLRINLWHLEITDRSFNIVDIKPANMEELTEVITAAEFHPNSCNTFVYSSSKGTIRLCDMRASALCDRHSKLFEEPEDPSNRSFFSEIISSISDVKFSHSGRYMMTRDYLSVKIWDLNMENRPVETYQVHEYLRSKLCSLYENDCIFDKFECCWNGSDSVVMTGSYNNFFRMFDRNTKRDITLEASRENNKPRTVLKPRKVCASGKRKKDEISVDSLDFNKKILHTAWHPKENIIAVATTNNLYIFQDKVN
The experiment in a line: Reversal of okadaic acid mediated PP2A PR55alpha B regulatory subunit inactivation in human SH-SY5Y cells at 0.1 uM preincubated for 24 hrs followed by cotreatment with PPA2 inhibitor okadaic acid for 18 hrs measured over 30 mins by pNPP based spectrophotometric analysis. The format is cell-based. In short, it runs like this: (§1)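 SH-SY5Y cells were preincubated with compound for 24 h, then exposed for 18 h to okadaic acid 15 nM plus compound in fresh MEM/F12 with 1% FBS. Phosphatase activity was measured by pNPP dephosphorylation for 30 min at 37 °C, reading p-nitrophenolate at 405 nm. Values were normalized to cells not exposed to OA; at least three independent experiments.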

The target in series [8] is T1, Serine/threonine-protein phosphatase 2A 55 kDa regulatory subunit B alpha isoform (Homo sapiens). Description: Reversal of okadaic acid mediated PP2A PR55alpha B regulatory subunit inactivation in human SH-SY5Y cells assessed as residual activity at 0.1 uM preincubated for 24 hrs followed by cotreatment with PPA2 inhibitor okadaic acid for 18 hrs measured over 30 mins by pNPP based spectrophotometric analysis relative to control. Format: cell-based. In short, it runs like this: as §1

Each structure is given as a SMILES string. Calls of active or inactive are those of the source. The rule behind the calls is not given here.

`Cc1ccc2c(c1)c(CN1CCCCC1)cn2Cc1cccc([N+](=O)[O-])c1`: the Activity entry in the series with SH-SY5Y [1] was “Non-Toxic”. In series [2], the “inhibition (INH)” value is reported as 90%. Also, the inhibition in series [3] turned out to be 22%. In the series on SH-SY5Y [4], the viability at 0.1 µM worked out at 67%. Moreover, in series [5], the IC50 was found to be 3 µM.

Take `Cc1ccc2c(c1)c(CN1CCCCC1)cn2Cc1cccc(Cl)c1`: the Activity result in the series with SH-SY5Y [1] is recorded as “Non-Toxic”; in the series on SH-SY5Y [6] it was “Toxic”. In series [2], the “inhibition (INH)” value is listed as 97%. For the same molecule, in series [3], the inhibition amounted to 37%. In addition, in the series on SH-SY5Y [4], the viability at 0.1 µM was 67%. In series [7], the result was Active. The 50% inhibitory concentration (IC50) in series [5] was 2.2 µM.

Take `COC(=O)C1=C(C)NC(C)=C(C(=O)OC)C1c1ccccc1[N+](=O)[O-]` [NIFEDIPINE]: the “inhibition (INH)” value in series [2] stood at 32%.

On to `CC12CC3CC(C)(C1)CC(N)(C3)C2`, for which the inhibition in series [3] worked out at 41%.

For the molecule `Cc1ccc2c(c1)c(CN1CCCCC1)cn2Cc1ccc(Cl)cc1`, the Activity result in the series with SH-SY5Y [1] was “Non-Toxic”; in the series with SH-SY5Y [6], “Toxic”. For the same molecule, the “inhibition (INH)” value in series [2] came out at 95%. In series [3], the inhibition is 52%. Moreover, in the series on SH-SY5Y [4], the viability at 0.1 µM was 67%. Also, the result in series [7] was Active. For the same molecule, in series [5], the IC50 was 3 µM.

In the case of `Cc1ccc2c(c1)c(CN1CCCCC1)cn2Cc1ccccc1[N+](=O)[O-]`, in the series with SH-SY5Y [1], the Activity result is recorded as “Non-Toxic”. Also, the “inhibition (INH)” value in series [2] was determined as 90%. In series [3], the inhibition was 24%. Besides, in the series on SH-SY5Y [4], the viability at 0.1 µM turned out to be 70%. Besides, the IC50 in series [5] was found to be 1.8 µM.

Regarding `Cc1ccc(Cn2cc(CN3CCCCC3)c3cc(C)ccc32)cc1`, the Activity result with SH-SY5Y [1] is “Non-Toxic”. Also, in series [2], the “inhibition (INH)” value stood at 94%. For the same molecule, the inhibition in series [3] amounted to 32%. For the same molecule, the viability at 0.1 µM with SH-SY5Y [4] is 67%. Besides, the outcome in series [7] was Active. Moreover, the IC50 in series [5] is 3.6 µM.

On to `Cc1ccc2c(c1)c(CN1CCCCC1)cn2Cc1ccccc1`, for which the “inhibition (INH)” value in series [2] is on record as 87%. Moreover, the inhibition in series [3] was determined as 42%. Further, the viability at 0.1 µM in the series on SH-SY5Y [4] was found to be 73%. In addition, in series [7], the result was Active. The IC50 in series [5] came to 3.4 µM.

Turning to `Cc1ccc2c(c1)c(CN1CCCCC1)cn2Cc1ccc(F)cc1`, the Activity result is “Non-Toxic” in the series with SH-SY5Y [1] and 93% in series [8]. Further, in series [2], the “inhibition (INH)” value stood at 79%. Besides, in series [3], the inhibition stood at 34%. In the series on SH-SY5Y [4], the viability at 0.1 µM turned out to be 67%. The outcome in series [7] was Active. Further, in series [5], the IC50 is 4.8 µM.
